From ChEMBL document CHEMBL5058577, “EUbOPEN Chemogenomics Library 2 (Multiplex)” (2022)

Test system: U2OS
Assay: Multiplex assay against U2OS
Type: toxicity, cell-based
Conditions: human
Summary of the method: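 Values for tubulin, mitochondrial-mass and membrane-permeability phenotypes are per cents of cells with healthy nuclei. These cells were identified by CellPathfinder machine-learning gating of live cells that had been stained at seeding with Hoechst33342, BioTracker Green Microtubule Cytoskeleton Dye, MitoTracker Red and Annexin V Alexa Fluor 680 and imaged on a CQ1 microscope at 37°C and 5% CO2 after compound addition. The gating first set Hoechst high-intensity objects apart from normal cells, then split normal cells into healthy, pyknosed or fragmented nuclei, and pyknosed cells into mitotic or apoptotic.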

[1] = 12 h, 1 µM, compound concentration 1 uM, replicate 1
[2] = 12 h, 1 µM, compound concentration 1 uM, replicate 2
[3] = 12 h, 10 µM, compound concentration 10 uM, replicate 1
[4] = 12 h, 10 µM, compound concentration 10 uM, replicate 2
[5] = 24 h, 1 µM, compound concentration 1 uM, replicate 1
[6] = 24 h, 1 µM, compound concentration 1 uM, replicate 2
[7] = 24 h, 10 µM, compound concentration 10 uM, replicate 1
[8] = 24 h, 10 µM, compound concentration 10 uM, replicate 2
[9] = 48 h, 1 µM, compound concentration 1 uM, replicate 1
[10] = 48 h, 1 µM, compound concentration 1 uM, replicate 2
[11] = 48 h, 10 µM, compound concentration 10 uM, replicate 1
[12] = 48 h, 10 µM, compound concentration 10 uM, replicate 2

COc1cc(C(=O)N2CC[C@@H](O)[C@@H](N)C2)cc2nc(-c3cc4ccccc4n3CC3CC3)n(C)c12.Cl
Population Apoptotic (%) [1]: 50% | Population Fragmented Nuclei (%) [1]: 32% | Population Healthy Nuclei (%) [1]: 53% | Population Hoechst High Intensity Objects (%) [1]: 4% | Population Membrane Permeable-Phenotype (%) [1]: 38% | Population Mitochondria Different-Phenotype (%) [1]: 16% | Population Mitotic Cells (%) [1]: 50% | Population Normal (%) [1]: 95% | Population Pyknosed Nuclei (%) [1]: 14% | Population Tubulin-Different-Phenotype (%) [1]: 29% | Total Cell Count [1]: 223 | Population Apoptotic (%) [2]: 75% | Population Fragmented Nuclei (%) [2]: 15% | Population Healthy Nuclei (%) [2]: 75% | Population Hoechst High Intensity Objects (%) [2]: 1% | Population Membrane Permeable-Phenotype (%) [2]: 20% | Population Mitochondria Different-Phenotype (%) [2]: 18% | Population Mitotic Cells (%) [2]: 25% | Population Normal (%) [2]: 98% | Population Pyknosed Nuclei (%) [2]: 8% | Population Tubulin-Different-Phenotype (%) [2]: 15% | Total Cell Count [2]: 92 | Population Apoptotic (%) [3]: 68% | Population Fragmented Nuclei (%) [3]: 23% | Population Healthy Nuclei (%) [3]: 38% | Population Hoechst High Intensity Objects (%) [3]: 6% | Population Membrane Permeable-Phenotype (%) [3]: 75% | Population Mitochondria Different-Phenotype (%) [3]: 88% | Population Mitotic Cells (%) [3]: 31% | Population Normal (%) [3]: 93% | Population Pyknosed Nuclei (%) [3]: 37% | Population Tubulin-Different-Phenotype (%) [3]: 96% | Total Cell Count [3]: 208 | Population Apoptotic (%) [4]: 56% | Population Fragmented Nuclei (%) [4]: 16% | Population Healthy Nuclei (%) [4]: 61% | Population Hoechst High Intensity Objects (%) [4]: 5% | Population Membrane Permeable-Phenotype (%) [4]: 79% | Population Mitochondria Different-Phenotype (%) [4]: 91% | Population Mitotic Cells (%) [4]: 44% | Population Normal (%) [4]: 94% | Population Pyknosed Nuclei (%) [4]: 22% | Population Tubulin-Different-Phenotype (%) [4]: 94% | Total Cell Count [4]: 120 | Population Apoptotic (%) [5]: 78% | Population Fragmented Nuclei (%) [5]: 28% | Population Healthy Nuclei (%) [5]: 54% | Population Hoechst High Intensity Objects (%) [5]: 3% | Population Membrane Permeable-Phenotype (%) [5]: 19% | Population Mitochondria Different-Phenotype (%) [5]: 14% | Population Mitotic Cells (%) [5]: 21% | Population Normal (%) [5]: 96% | Population Pyknosed Nuclei (%) [5]: 17% | Population Tubulin-Different-Phenotype (%) [5]: 12% | Total Cell Count [5]: 243 | Population Apoptotic (%) [6]: 75% | Population Fragmented Nuclei (%) [6]: 18% | Population Healthy Nuclei (%) [6]: 69% | Population Hoechst High Intensity Objects (%) [6]: 2% | Population Membrane Permeable-Phenotype (%) [6]: 17% | Population Mitochondria Different-Phenotype (%) [6]: 18% | Population Mitotic Cells (%) [6]: 25% | Population Normal (%) [6]: 97% | Population Pyknosed Nuclei (%) [6]: 11% | Population Tubulin-Different-Phenotype (%) [6]: 17% | Total Cell Count [6]: 109 | Population Apoptotic (%) [7]: 84% | Population Fragmented Nuclei (%) [7]: 25% | Population Healthy Nuclei (%) [7]: 35% | Population Hoechst High Intensity Objects (%) [7]: 4% | Population Membrane Permeable-Phenotype (%) [7]: 57% | Population Mitochondria Different-Phenotype (%) [7]: 88% | Population Mitotic Cells (%) [7]: 15% | Population Normal (%) [7]: 95% | Population Pyknosed Nuclei (%) [7]: 38% | Population Tubulin-Different-Phenotype (%) [7]: 78% | Total Cell Count [7]: 222 | Population Apoptotic (%) [8]: 71% | Population Fragmented Nuclei (%) [8]: 26% | Population Healthy Nuclei (%) [8]: 48% | Population Membrane Permeable-Phenotype (%) [8]: 50% | Population Mitochondria Different-Phenotype (%) [8]: 85% | Population Mitotic Cells (%) [8]: 28% | Population Pyknosed Nuclei (%) [8]: 25% | Population Tubulin-Different-Phenotype (%) [8]: 90% | Total Cell Count [8]: 133 | Population Apoptotic (%) [9]: 82% | Population Fragmented Nuclei (%) [9]: 23% | Population Healthy Nuclei (%) [9]: 61% | Population Hoechst High Intensity Objects (%) [9]: 2% | Population Membrane Permeable-Phenotype (%) [9]: 9% | Population Mitochondria Different-Phenotype (%) [9]: 5% | Population Mitotic Cells (%) [9]: 17% | Population Normal (%) [9]: 97% | Population Pyknosed Nuclei (%) [9]: 15% | Population Tubulin-Different-Phenotype (%) [9]: 5% | Total Cell Count [9]: 304 | Population Apoptotic (%) [10]: 76% | Population Membrane Permeable-Phenotype (%) [10]: 17% | Population Mitochondria Different-Phenotype (%) [10]: 11% | Population Mitotic Cells (%) [10]: 23% | Population Pyknosed Nuclei (%) [10]: 14% | Population Tubulin-Different-Phenotype (%) [10]: 12% | Total Cell Count [10]: 149 | Population Apoptotic (%) [11]: 88% | Population Fragmented Nuclei (%) [11]: 29% | Population Healthy Nuclei (%) [11]: 35% | Population Hoechst High Intensity Objects (%) [11]: 12% | Population Membrane Permeable-Phenotype (%) [11]: 47% | Population Mitochondria Different-Phenotype (%) [11]: 65% | Population Mitotic Cells (%) [11]: 11% | Population Normal (%) [11]: 87% | Population Pyknosed Nuclei (%) [11]: 35% | Population Tubulin-Different-Phenotype (%) [11]: 62% | Total Cell Count [11]: 232 | Population Apoptotic (%) [12]: 92% | Population Fragmented Nuclei (%) [12]: 30% | Population Hoechst High Intensity Objects (%) [12]: 6% | Population Mitochondria Different-Phenotype (%) [12]: 84% | Population Mitotic Cells (%) [12]: 7% | Population Normal (%) [12]: 93% | Population Pyknosed Nuclei (%) [12]: 34% | Population Tubulin-Different-Phenotype (%) [12]: 75% | Total Cell Count [12]: 131
